Laboratory results reported in ChEMBL document CHEMBL4007489, “First Bispecific Inhibitors of the Epidermal Growth Factor Receptor Kinase and the NF-κB Activity As Novel Anticancer Agents” (J Med Chem, 2017).
Calls of active or inactive are those of the source. No cut-off for these calls is given here.

What was measured:
[1] = target: T1, Epidermal growth factor receptor (Homo sapiens, UniProt P00533); settings: at 150 nM
Homo sapiens [2] = organism: Homo sapiens; experiment: Inhibition of TNFalpha-stimulated NF-kappaB (unknown origin) expressed in human U937 cells at 5 uM incubated for 3 hrs followed by TNFalpha stimulation measured after 2.5 hrs by luciferase reporter gene assay; assay type: cell-based
[3] = target: T1, Epidermal growth factor receptor; experiment: biochemical; assay type: cell-based
MDA-MB-231 [4] = experiment: Growth inhibition of human MDA-MB-231 cells at 20 uM after 48 hrs by MTT assay; assay type: functional, cell-based
Summary of the method: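 MDA-MB-231 cells seeded at 45000 per well and left to adhere overnight; compounds added after 24 h. Incubated a further 48 h at 37 °C. MTT added for 1 h, then cells lysed with 10% SDS in 0.01 N HCl for at least 2 h at 37 °C. Absorbance read at 570 nm.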

cells = assay type: cell-based; settings: Homo sapiens, U-937
Homo sapiens [5] = organism: Homo sapiens; experiment: Inhibition of TNFalpha-stimulated NF-kappaB (unknown origin) expressed in human U937 cells at 1 to 5 uM incubated for 3 hrs followed by TNFalpha stimulation measured after 2.5 hrs by luciferase reporter gene assay; assay type: cell-based
MDA-MB-231 [6] = experiment: cells; assay type: functional; settings: Homo sapiens, MDA-MB-231, 48 h
Homo sapiens [7] = organism: Homo sapiens; settings: at 10 µM;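 note: luciferase reporter readout of NF-kappaB activity in human U937 cells, compound added 3 h before TNFalpha stimulation, signal read 2.5 h after stimulation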
[8] = Cmax in NMRI nu/nu mouse at 10 mg/kg, sc administered as single dose by LC-MS analysis; assay type: ADME, organism-based; design: dose 10 mg/kg, route subcutaneous; settings: in vivo
Summary of the method: (§1)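 Female NMRI nu/nu mice (28−32 g), nine animals per compound. Single sc injection of 10 mg/kg, formulated at 1 mg/mL in PBS/propylene glycol (80:20, v/v) by ultrasonication. Blood sampled at 10 min, 30 min, 1, 3, 8 and 24 h, two samples per animal, into heparinized tubes. Plasma proteins precipitated with acetonitrile containing griseofulvin internal standard. Quantified by LC-MS against calibration standards prepared in drug-free plasma.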

Mus musculus [9] = experiment: Toxicity in human MDA-MB-231 cells xenografted NMRI nu/nu mouse assessed as anomalous behaviour at 10 mg/kg, sc administered 5 days post tumor cell inoculation treated for 14 days followed by treatment pause for 6 days followed by treatment continuation on every second day until day 28 measured on day 7, 14 and day 28; assay type: organism-based; settings: in vivo
Summary of the method: (§2)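 Mice bearing MDA-MB-231 xenografts were monitored for behaviour and body weight over the 28-day sc dosing schedule. Organ morphology was inspected after sacrifice.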

Mus musculus [10] = experiment: Toxicity in NMRI nu/nu mouse assessed as effect on organ morphology at 10 mg/kg, sc administered as single dose; assay type: organism-based; settings: in vivo
Mus musculus [11] = experiment: Toxicity in human MDA-MB-231 cells xenografted NMRI nu/nu mouse assessed as effect on body weight at 10 mg/kg, sc administered 5 days post tumor cell inoculation treated for 14 days followed by treatment pause for 6 days followed by treatment continuation on every second day until day 28 measured on day 7, 14 and day 28; assay type: organism-based; settings: in vivo
Summary of the method: as §2

[12] = Blood clearance in Sprague-Dawley rat by LC-MS/MS analysis; assay type: ADME
Mus musculus [13] = experiment: Toxicity in human MDA-MB-231 cells xenografted NMRI nu/nu mouse assessed as effect on organ morphology at 10 mg/kg, sc administered 5 days post tumor cell inoculation treated for 14 days followed by treatment pause for 6 days followed by treatment continuation on every second day until day 28 measured on day 7, 14 and day 28; assay type: organism-based; settings: in vivo
Summary of the method: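 Female NMRI nu/nu mice (~8 weeks old) received 2 × 10^6 MDA-MB-231 cells in Matrigel into each flank. Dosing began 5 days later (day 1), with 6 mice per group. Compound or vehicle was given sc in PBS/propylene glycol (80:20, v/v) at 1 mg/mL. Behaviour and body weight were followed. Organs were inspected morphologically after sacrifice on day 28.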

[14] = Solubility in water; assay type: physicochemical; settings: buffer
[15] = Tmax in NMRI nu/nu mouse at 10 mg/kg, sc administered as single dose by LC-MS analysis; assay type: ADME, organism-based; settings: in vivo
Summary of the method: as §1

[16] = Drug uptake in NMRI nu/nu mouse at 10 mg/kg, sc administered as single dose after 24 hrs by LC-MS analysis; assay type: ADME, organism-based; settings: in vivo, read-out: Drug uptake
Summary of the method: as §1

[17] = Apparent oral clearance in NMRI nu/nu mouse at 10 mg/kg, sc administered as single dose by LC-MS analysis; assay type: ADME, organism-based; settings: in vivo
Summary of the method: as §1

[18] = Half life in Sprague-Dawley rat liver microsomes assessed as parent compound remaining at 0.5 uM in presence of NADPH by LC-MS/MS analysis; assay type: ADME, microsome
[19] = AUC (0 to infinity) in NMRI nu/nu mouse at 10 mg/kg, sc administered as single dose by LC-MS analysis; assay type: ADME, organism-based; design: dose 10 mg/kg, route subcutaneous, time infinity; settings: in vivo
Summary of the method: as §1

Mus musculus [20] = experiment: Toxicity in NMRI nu/nu mouse assessed as anomalous behaviour at 10 mg/kg, sc administered as single dose; assay type: organism-based; settings: in vivo
[21] = Half life in NMRI nu/nu mouse at 10 mg/kg, sc administered as single dose by LC-MS analysis; assay type: ADME, organism-based; settings: in vivo
Summary of the method: as §1

[22] = AUC (0 to 24 hrs) in NMRI nu/nu mouse at 10 mg/kg, sc administered as single dose by LC-MS analysis; assay type: ADME, organism-based; design: dose 10 mg/kg, time < 24 hr, route subcutaneous; settings: in vivo
Summary of the method: as §1

[23] = target: Proteasome Macropain subunit (Homo sapiens) (UniProt P49721); settings: 1 uM
Proteasome Macropain subunit (Homo sapiens), sequence (P49721 whole entry): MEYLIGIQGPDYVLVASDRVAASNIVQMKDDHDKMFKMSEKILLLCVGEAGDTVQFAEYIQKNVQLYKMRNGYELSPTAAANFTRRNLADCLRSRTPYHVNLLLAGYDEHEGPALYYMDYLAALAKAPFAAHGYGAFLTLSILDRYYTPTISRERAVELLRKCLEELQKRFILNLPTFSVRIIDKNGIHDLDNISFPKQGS

[24] = target: Transcription factor p65 (Homo sapiens) (UniProt Q04206); experiment: Inhibition of IL-1beta-stimulated nuclear translocation of GFP-tagged NF-kappaB-p65 (unknown origin) expressed in CHO cells preincubated with IL-1beta for 30 mins followed by compound addition by fluorescence assay; assay type: cell-based
Transcription factor p65 (Homo sapiens), sequence (Q04206 whole entry, the tested form may be a part): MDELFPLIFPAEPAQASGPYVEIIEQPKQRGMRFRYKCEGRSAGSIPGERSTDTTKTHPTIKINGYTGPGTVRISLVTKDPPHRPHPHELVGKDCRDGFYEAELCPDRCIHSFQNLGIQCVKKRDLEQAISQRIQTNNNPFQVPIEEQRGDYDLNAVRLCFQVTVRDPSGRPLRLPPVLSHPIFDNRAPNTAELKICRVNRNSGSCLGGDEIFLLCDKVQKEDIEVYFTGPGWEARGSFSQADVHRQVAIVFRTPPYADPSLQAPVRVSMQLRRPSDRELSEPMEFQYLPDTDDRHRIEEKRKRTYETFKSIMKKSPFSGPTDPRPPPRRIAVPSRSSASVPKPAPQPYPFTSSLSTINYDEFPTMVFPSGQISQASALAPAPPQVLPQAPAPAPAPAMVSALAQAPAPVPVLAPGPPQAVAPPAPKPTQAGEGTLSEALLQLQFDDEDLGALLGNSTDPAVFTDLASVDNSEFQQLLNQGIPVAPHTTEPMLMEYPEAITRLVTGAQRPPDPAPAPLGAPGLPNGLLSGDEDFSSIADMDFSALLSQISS
Summary of the method: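 A GFP-NF-κB-p65 fusion was used; cells were stimulated for 30 min with 25 ng/mL IL-1β. Translocation of the fusion protein from cytoplasm to nucleus was imaged, and the system automatically quantified the ratio of cytoplasmic to nuclear fluorescence per well.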

[25] = target: T2, Proteasome Macropain subunit MB1 (Homo sapiens) (UniProt P28074); experiment: Inhibition of chymotrypsin like activity of 26S proteasome derived from human MDA-MB-231 cells at 1 uM
T2 sequence (whole entry): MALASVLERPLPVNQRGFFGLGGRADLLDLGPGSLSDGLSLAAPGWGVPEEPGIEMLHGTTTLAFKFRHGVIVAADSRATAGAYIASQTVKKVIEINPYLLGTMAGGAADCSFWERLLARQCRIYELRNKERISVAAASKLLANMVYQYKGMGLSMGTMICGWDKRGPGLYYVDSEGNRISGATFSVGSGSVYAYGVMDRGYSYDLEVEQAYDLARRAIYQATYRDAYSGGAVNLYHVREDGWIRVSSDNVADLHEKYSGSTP
Summary of the method: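 Total protein extract from MDA-MB-231 cells served as the source of 26S proteasome. Trypsin-like, chymotrypsin-like and caspase-like activities were each measured with a specific fluorigenic peptide substrate.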

[26] = target: T3, Proteasome component C5 (Homo sapiens) (UniProt P20618); settings: 1 uM
T3 sequence (whole entry): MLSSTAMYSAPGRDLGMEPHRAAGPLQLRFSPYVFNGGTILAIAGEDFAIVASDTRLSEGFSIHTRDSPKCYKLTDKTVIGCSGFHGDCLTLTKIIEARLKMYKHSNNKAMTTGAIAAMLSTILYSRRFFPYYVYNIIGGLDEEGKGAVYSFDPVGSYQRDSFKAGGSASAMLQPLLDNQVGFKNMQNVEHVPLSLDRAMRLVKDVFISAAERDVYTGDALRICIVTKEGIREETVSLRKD

T1 sequence (P00533 whole entry): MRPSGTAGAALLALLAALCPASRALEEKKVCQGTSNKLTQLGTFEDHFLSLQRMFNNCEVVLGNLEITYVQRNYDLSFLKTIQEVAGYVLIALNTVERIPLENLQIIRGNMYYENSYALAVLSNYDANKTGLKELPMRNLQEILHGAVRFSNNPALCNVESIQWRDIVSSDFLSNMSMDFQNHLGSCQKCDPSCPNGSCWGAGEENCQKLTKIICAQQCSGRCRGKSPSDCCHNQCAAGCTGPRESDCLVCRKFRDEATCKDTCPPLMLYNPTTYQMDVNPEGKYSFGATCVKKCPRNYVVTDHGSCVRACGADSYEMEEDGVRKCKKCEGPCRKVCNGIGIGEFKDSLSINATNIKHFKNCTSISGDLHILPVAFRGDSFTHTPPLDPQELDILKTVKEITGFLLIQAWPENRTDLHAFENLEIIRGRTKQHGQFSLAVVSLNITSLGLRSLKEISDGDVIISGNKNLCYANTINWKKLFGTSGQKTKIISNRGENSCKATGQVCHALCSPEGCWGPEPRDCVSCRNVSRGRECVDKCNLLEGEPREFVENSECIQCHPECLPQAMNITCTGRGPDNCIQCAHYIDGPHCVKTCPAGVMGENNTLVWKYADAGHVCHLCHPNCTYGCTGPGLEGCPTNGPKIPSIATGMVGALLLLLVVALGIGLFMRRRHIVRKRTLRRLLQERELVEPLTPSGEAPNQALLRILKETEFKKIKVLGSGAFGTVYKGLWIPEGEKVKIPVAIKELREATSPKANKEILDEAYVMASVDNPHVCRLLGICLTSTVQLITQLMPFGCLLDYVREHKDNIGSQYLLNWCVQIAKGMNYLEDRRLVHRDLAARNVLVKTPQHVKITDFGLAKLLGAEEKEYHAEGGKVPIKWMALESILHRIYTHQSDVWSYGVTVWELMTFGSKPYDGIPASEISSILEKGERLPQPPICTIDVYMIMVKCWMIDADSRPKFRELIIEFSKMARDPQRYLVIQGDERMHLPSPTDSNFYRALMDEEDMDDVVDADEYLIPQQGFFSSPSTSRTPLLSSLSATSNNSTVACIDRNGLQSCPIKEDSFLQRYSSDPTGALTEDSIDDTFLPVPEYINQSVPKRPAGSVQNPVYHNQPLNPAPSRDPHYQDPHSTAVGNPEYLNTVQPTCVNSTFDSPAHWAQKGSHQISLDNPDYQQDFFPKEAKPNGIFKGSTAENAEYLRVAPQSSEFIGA

Row | SMILES | inhibition [1] | inhibition (Homo sapiens [2]) | IC50 [3] | IC50 (cells) | GI50 (MDA-MB-231 [6]) | inhibition (Homo sapiens [7]) | further results
1 | Fc1ccc(NC(=S)Nc2ccc3ncnc(Nc4cccc(Cl)c4)c3c2)cc1F | 44.4% | 37.6% |  |  |  |  | 
2 | S=C(Nc1ccc2ncnc(Nc3cccc(Cl)c3)c2c1)Nc1ncc(Cl)s1 | 60% | 88.2% | 120 nM | 700 nM |  |  | growth inhibition (GI) (MDA-MB-231 [4]): inactive
3 | O=C1NC(=O)/C(=C/c2cccc(C(F)(F)F)c2)S1 |  |  |  |  |  |  | inhibition (Homo sapiens [5]): inactive
4 | FC(F)(F)c1nnc(NC(=S)Nc2ccc3ncnc(Nc4cccc(Cl)c4)c3c2)s1 | 70.7% | 80.5% | 130 nM | 1000 nM |  |  | 
5 | S=C(Nc1ccc(Br)cc1)Nc1ccc2ncnc(Nc3cccc(Br)c3)c2c1 | 70.4% |  | 35.4 nM | 2000 nM | > 30000 nM | 96.7% | 
6 | S=C(NCc1ccccc1)Nc1ccc2ncnc(Nc3ccccc3Br)c2c1 | 13.1% |  | > 150 nM | 6500 nM | > 30000 nM | 85.7% | 
7 | S=C(NCc1ccccc1)Nc1ccc2ncnc(Nc3ccc(Br)cc3)c2c1 | 47.7% |  | > 150 nM | 3800 nM | 15100 nM | 92.1% | 
8 | FC(F)(F)c1cccc(NC(=S)Nc2ccc3ncnc(Nc4cccc(Br)c4)c3c2)c1 | 57.5% |  | 60.7 nM | 1000 nM | 1400 nM | 96.5% | 
9 | S=C(Nc1cncc(Cl)c1)Nc1ccc2ncnc(Nc3cccc(Cl)c3)c2c1 | 85% | 78% | 55.5 nM | 3000 nM |  |  | 
10 | Cc1nnc(NC(=S)Nc2ccc3ncnc(Nc4cccc(Cl)c4)c3c2)s1 | 70.8% | 76.1% | 120 nM | 1200 nM |  |  | 
11 | FC(F)(F)c1csc(NC(=S)Nc2ccc3ncnc(Nc4cccc(Cl)c4)c3c2)n1 | 56.4% | 92% | 137 nM | 600 nM | 900 nM |  | Cmax [8]: 101 ng/mL; Activity (Mus musculus [9]): Non-Toxic; Activity (Mus musculus [10]): Non-Toxic; Activity (Mus musculus [11]): Non-Toxic; clearance [12]: 51 mL/min/kg; Activity (Mus musculus [13]): Non-Toxic; solubility [14]: Soluble; Tmax [15]: 1 h; concentration at 24 h [16]: 3.5 ng/mL; CL/F [17]: 157 mL/min/kg; half-life at 0.5 µM [18]: 0.367 h; AUC(0-inf) [19]: 1060 ng·h/mL; Activity (Mus musculus [20]): Non-Toxic; half-life [21]: 4.3 h; AUC(0-t) at 24 h [22]: 1040 ng·h/mL
12 | FC(F)(F)c1ccc(NC(=S)Nc2ccc3ncnc(Nc4cccc(Br)c4)c3c2)cc1 | 38.1% |  | > 150 nM | 1700 nM | 12200 nM | 94.8% | 
13 | FC(F)(F)c1cc(NC(=S)Nc2ccc3ncnc(Nc4cccc(Br)c4)c3c2)cc(C(F)(F)F)c1 | 32.3% |  | > 150 nM | 1900 nM | 800 nM | 100% | 
14 | S=C(Nc1ccc2ncnc(Nc3cccc(Br)c3)c2c1)Nc1ccccc1Cl | 84.3% |  | 15.8 nM | 3500 nM | 8500 nM | 95.8% | 
15 | S=C(Nc1cc(Cl)cc(Cl)c1)Nc1ccc2ncnc(Nc3cccc(Br)c3)c2c1 | 50.9% |  | 146 nM | 1800 nM | 3000 nM | 99.6% | 
16 | CC(C)C[C@H](NC(=O)[C@H](Cc1ccccc1)NC(=O)c1cnccn1)B(O)O |  |  |  |  |  |  | inhibition [23]: Active; inhibition [24]: Dose-dependent effect; inhibition [25]: Active; inhibition [26]: Active
17 | S=C(Nc1ccccc1)Nc1ccc2ncnc(Nc3cccc(Br)c3)c2c1 | 86.5% |  | 15.8 nM | 5200 nM | 10000 nM | 90.7% | 
18 | Oc1ccc(NC(=S)Nc2ccc3ncnc(Nc4cccc(Br)c4)c3c2)cc1 | 91.5% |  | 8.9 nM | 6400 nM | 17300 nM | 85.3% | 
